Measured values taken from ChEMBL document CHEMBL3797184, “Benzo[d]thiazol-2-yl(piperazin-1-yl)methanones as new anti-mycobacterial chemotypes: Design, synthesis, biological evaluation and 3D-QSAR studies” (Eur J Med Chem, 2016).
Converted amounts (≈) assume the structure as drawn.

Tests used:
[1] = test system: Mycobacterium tuberculosis; test: Antitubercular activity against Mycobacterium tuberculosis H37Rv ATCC 27294 after 28 days by two-fold serial dilution method; assay type: functional; conditions: for MIC: Mycobacterium tuberculosis, H37Rv ATCC 27294, 672 h
Outline: (§1)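 NCCLS-recommended agar dilution run in triplicate against H37Rv ATCC 27294. Two-fold dilutions (50.0 to 0.4 µg/mL) in Middlebrook 7H11 agar with OADC. Inoculum came from fresh 7H11/OADC slants, adjusted to 1 mg/mL wet weight in 0.05% Tween 80 saline and diluted 10^-2 (~10^7 cfu/mL). 5 µL was spotted per tube, incubated at 37 °C and read at 28 days as MIC.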

[2] = Cytotoxicity against mouse RAW264.7 cells at 50 ug/ml after 72 hrs by MTT assay; assay type: cell-based; conditions: read-out: INH
[3] = Therapeutic index, ratio of cytotoxicity against mouse RAW264.7 cells to antitubercular activity against Mycobacterium tuberculosis H37Rv ATCC 27294; assay type: cell-based; conditions: read-out: TI
[4] = test system: Mycobacterium tuberculosis; test: Antitubercular activity against Mycobacterium tuberculosis […] by microplate Alamar blue assay; assay type: functional
[5] = test system: Mycobacterium tuberculosis; test: Antitubercular activity against Mycobacterium tuberculosis; assay type: functional; outline: as §1
[6] = test system: Mycobacterium tuberculosis; test: Antitubercular activity against Mycobacterium tuberculosis clinical isolate by BACTEC 460 TB method; assay type: functional

Structure (SMILES) | -logMIC [1] | MIC [1] [µM] | cytotoxicity at 72 h, 50 ug/ml [2] [%] | also measured
CC(=O)c1ccc(N2CCN(C(=O)c3nc4cc(C(F)(F)F)ccc4s3)CC2)cc1 | 4.84 | 14.4 (≈ 6.25 µg/mL) | 30.6 | 
O=C(c1nc2cc(Cl)ccc2s1)N1CCCCC1 |  | 44.5 (≈ 12.5 µg/mL) |  | 
CC(=O)N1CCN(C(=O)c2nc3cc(Cl)ccc3s2)CC1 | 4.41 | 38.6 (≈ 12.5 µg/mL) |  | 
O=C(c1nc2ccccc2s1)N1CCN(c2ccccc2)CC1 | 5.32 | 4.82 (≈ 1.56 µg/mL) | 67.2 | 
COc1ccccc1N1CCN(C(=O)c2nc3cc(Cl)ccc3s2)CC1 | 5.09 | 8.06 (≈ 3.13 µg/mL) | 63.4 | 
COc1ccccc1N1CCN(C(=O)c2nc3cc(C(F)(F)F)ccc3s2)CC1 |  | 59.3 (≈ 25 µg/mL) |  | 
O=C(c1nc2cc(C(F)(F)F)ccc2s1)N1CCN(c2ccncc2)CC1 | 5.1 | 7.96 (≈ 3.12 µg/mL) | 17.5 | 
COc1ccccc1N1CCN(C(=O)c2nc3ccccc3s2)CC1 | 5.05 | 8.84 (≈ 3.12 µg/mL) | 53.4 | 
COc1ccc(N2CCN(C(=O)c3nc4cc(C(F)(F)F)ccc4s3)CC2)cc1 | 5.13 | 7.42 (≈ 3.13 µg/mL) | 19.4 | 
CN1CCN(C(=O)c2nc3ccccc3s2)CC1 | 4.92 | 12 (≈ 3.13 µg/mL) | 52.1 | 
O=C(c1nc2cc(C(F)(F)F)ccc2s1)N1CCSCC1 |  | 2.35 (≈ 0.781 µg/mL) | 18.1 | selectivity ratio [3]: > 60
CC(=O)N1CCN(C(=O)c2nc3cc(C(F)(F)F)ccc3s2)CC1 | 5.36 | 4.37 (≈ 1.56 µg/mL) | 20.2 | 
CN1CCN(/N=C\c2cc(C(F)(F)F)nc3c(C(F)(F)F)cccc23)CC1 |  |  |  | MIC [4]: 3.56 µg/mL (≈ 9.12 µM)
O=C(c1nc2cc(Cl)ccc2s1)N1CCN(c2cnccn2)CC1 | 4.76 | 17.4 (≈ 6.25 µg/mL) | 54.9 | 
NC(=O)c1cnccn1 [PYRAZINAMIDE] |  | 50.8 (≈ 6.25 µg/mL) |  | 
CN1CCN(C(=O)c2nc3cc(Cl)ccc3s2)CC1 |  | 84.5 (≈ 25 µg/mL) |  | 
O=C(c1nc2ccccc2s1)N1CCN(C(c2ccccc2)c2ccccc2)CC1 | 5.72 | 1.89 (≈ 0.782 µg/mL) | 60.7 | 
CC(=O)c1ccc(N2CCN(C(=O)c3nc4cc(Cl)ccc4s3)CC2)cc1 | 5.41 | 3.9 (≈ 1.56 µg/mL) | 30.8 | 
O=C(c1nc2cc(Cl)ccc2s1)N1CCN(c2ccccc2)CC1 | 4.76 | 17.5 (≈ 6.25 µg/mL) | 41.2 | 
COc1ccc(N2CCN(C(=O)c3nc4ccccc4s3)CC2)cc1 | 4.45 | 35.4 (≈ 12.5 µg/mL) |  | 
O=C(c1nc2ccccc2s1)N1CCSCC1 |  | 94.6 (≈ 25 µg/mL) |  | 
O=C(c1nc2ccccc2s1)N1CCCCC1 |  | 101 (≈ 25 µg/mL) |  | 
O=C(c1nc2cc(Cl)ccc2s1)N1CCOCC1 |  | 22.1 (≈ 6.25 µg/mL) | 26.1 | 

Structure (SMILES) | -logMIC [1] | MIC [1] [µM] | cytotoxicity at 72 h, 50 ug/ml [2] [%] | also measured
COc1ccc(N2CCN(C(=O)c3nc4cc(Cl)ccc4s3)CC2)cc1 | 5.09 | 8.06 (≈ 3.13 µg/mL) | 42.8 | 
CCOC(=O)c1nc2cc(C(F)(F)F)ccc2s1 |  | 22.7 (≈ 6.25 µg/mL) | 29.1 | 
O=C(c1nc2ccccc2s1)N1CCN(c2ccncc2)CC1 | 5.02 | 9.63 (≈ 3.12 µg/mL) | 62 | 
CN1CCN(C(=O)c2nc3cc(C(F)(F)F)ccc3s2)CC1 | 4.72 | 19 (≈ 6.25 µg/mL) | 12.6 | 
O=C(c1nc2cc(Cl)ccc2s1)N1CCSCC1 |  | 20.9 (≈ 6.25 µg/mL) | 62.5 | 
CC[C@@H](CO)NCCN[C@@H](CC)CO [ETHAMBUTOL] |  | 7.64 (≈ 1.56 µg/mL) |  | 
CC(=O)N1CCN(C(=O)c2nc3ccccc3s2)CC1 | 5.27 | 5.39 (≈ 1.56 µg/mL) | 48.8 | 
CC(C)C(NC(=O)OCC1c2ccccc2-c2ccccc21)C(=O)O/N=C1\c2ccccc2-c2c1c(N1CCN(c3ccccn3)CC1)nc1ccc(Br)cc21 (stereo not drawn) |  |  |  | MIC [5]: 1.47 µg/mL (≈ 1.82 µM)
CC(=O)c1ccc(N2CCN(C(=O)c3nc4ccccc4s3)CC2)cc1 | 5.37 | 4.27 (≈ 1.56 µg/mL) | 62.3 | 
O=C(c1nc2ccccc2s1)N1CCOCC1 |  | 6.28 (≈ 1.56 µg/mL) | 36.2 | 
O=C(c1nc2cc(C(F)(F)F)ccc2s1)N1CCN(C(c2ccccc2)c2ccccc2)CC1 |  | 51.9 (≈ 25 µg/mL) |  | 
O=C(c1nc2cc(C(F)(F)F)ccc2s1)N1CCCCC1 |  | 39.8 (≈ 12.5 µg/mL) |  | 
CCOC(=O)c1nc2ccccc2s1 |  | 121 (≈ 25 µg/mL) |  | 
O=C(c1nc2cc(Cl)ccc2s1)N1CCN(c2ccncc2)CC1 | 4.46 | 34.8 (≈ 12.5 µg/mL) |  | 
NNC(=O)c1ccncc1 [ISONIAZID] |  | 0.72 (≈ 0.0987 µg/mL) |  | 
CO[C@H]1/C=C/O[C@@]2(C)Oc3c(C)c(O)c4c(O)c(c(/C=N/N5CCN(C)CC5)c(O)c4c3C2=O)NC(=O)/C(C)=C\C=C\[C@H](C)[C@H](O)[C@@H](C)[C@@H](O)[C@@H](C)[C@H](OC(C)=O)[C@@H]1C [RIFAMPIN] |  | 0.24 (≈ 0.198 µg/mL) |  | 
O=C(c1nc2cc(C(F)(F)F)ccc2s1)N1CCN(c2cnccn2)CC1 | 5.1 | 7.94 (≈ 3.12 µg/mL) | 28.1 | 
O=C(c1nc2cc(C(F)(F)F)ccc2s1)N1CCOCC1 |  | 2.47 (≈ 0.781 µg/mL) | 24.6 | selectivity ratio [3]: > 60
O=C(c1nc2cc(C(F)(F)F)ccc2s1)N1CCN(c2ccccc2)CC1 |  | 31.9 (≈ 12.5 µg/mL) |  | 
O=C(c1nc2cc(Cl)ccc2s1)N1CCN(C(c2ccccc2)c2ccccc2)CC1 | 5.76 | 1.74 (≈ 0.78 µg/mL) | 52.9 | 
Cc1c(CN2CCN(C)CC2)cc(-c2ccc(Cl)cc2)n1-c1ccc(Cl)cc1 |  |  |  | MIC [6]: 1.5 µg/mL (≈ 3.62 µM)
O=C(c1nc2ccccc2s1)N1CCN(c2cnccn2)CC1 | 4.72 | 19.2 (≈ 6.25 µg/mL) | 65.3 | 
CCOC(=O)c1nc2cc(Cl)ccc2s1 |  | 12.9 (≈ 3.13 µg/mL) | 37.4 | 
